Here are results for 9 compounds from ChEMBL document CHEMBL2321850, “Fragment-based discovery of 8-hydroxyquinoline inhibitors of the HIV-1 integrase-lens epithelium-derived growth factor/p75 (IN-LEDGF/p75) interaction” (J Med Chem, 2013).

For data set [1], the system named is LNCaP. Description: Cytotoxicity against human LNCAP cells assessed as inhibition of cell proliferation after 72 hrs by MTT assay. The data set is classed as cell-based.
The target in data set [2] is T1, Human immunodeficiency virus type 1 integrase (Human immunodeficiency virus 1, UniProt Q7ZJM1). Description: Inhibition of HIV-1 integrase strand transfer activity.
For data set [3], the system named is MT4. Description: Cytotoxicity against human MT4 cells assessed as cell viability after 72 hrs by MTT assay. The format is cell-based. Particulars: mt4, 72 h. A digest of the protocol: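 MT-4 cells exposed to fivefold serial dilutions of compound run in parallel with the antiviral MTT cytopathic-effect assay; CC50 taken as the concentration killing 50% of MT-4 cells.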
In general terms: Tetrazolium dyes change colour on reduction, which living cells bring about.

Data set [4] concerns Human immunodeficiency virus 1. Description: Inhibition of HIV-1 FLAG-6x-His-tagged integrase interaction to FLAG-tagged LEDGF/p75 at 10 uM preincubated for 30 mins prior to LEDGF/p75 addition measured after 60 mins by quenching assay.
Data set [5] in a line: Selectivity index, ratio of CC50 for human MT4 cells to EC50 for HIV infected human MT4 cells. The format is toxicity, cell-based. Particulars: MT4 cells (CC50) and HIV-infected MT4 cells (EC50). A digest of the protocol:
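MT-4 cells infected with 100 to 300 CCID50 of HIV in the presence of fivefold serial compound dilutions. Protection against virus-induced cytopathic effect was read by MTT to give EC50. CC50 came from parallel MTT viability testing of uninfected MT-4 cells. Selectivity index was calculated as CC50/EC50.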

The target of data set [6] is T1, Human immunodeficiency virus type 1 integrase. As to the kind of experiment: Inhibition of HIV-1 integrase 3'-processing activity.
Data set [7] concerns Human immunodeficiency virus. Description: Antiviral activity against HIV infected human MT4 cells assessed as decrease of virus-induced cytopathic effect after 72 hrs by MTT assay. The format is functional, organism-based. Particulars: Human immunodeficiency virus 1, MT4, 72 h. The essentials:
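MT-4 cells infected with 100 to 300 CCID50 of HIV (CCID50 from virus-stock titration on MT-4) in presence of fivefold serial compound dilutions; protection from viral cytopathic effect read by MTT; EC50 = concentration giving 50% protection. CC50 in MT-4 cells measured in parallel.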

Data set [8] in a line: Inhibition of HIV-1 His6-tagged integrase interaction to FLAG-tagged LEDGF/p75 preincubated for 30 mins prior to LEDGF/p75 addition measured after 60 mins by alphascreen assay. Also noted: species or system Human immunodeficiency virus 1. A digest of the protocol:
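His6-tagged IN (300 nM final) preincubated with compound (20 µM final) 30 min at 4 °C, then FLAG-LEDGF/p75 (300 nM final) added for 60 min at 4 °C; Ni-chelate donor and anti-FLAG acceptor beads (20 µg/mL each) added, 1 h at 30 °C, light-protected; acceptor-bead emission read.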

Data set [9] can be described thus: Cytotoxicity against human LNCAP cells assessed as growth inhibition at 10 uM after 72 hrs by MTT assay. The format is cell-based. Particulars: read-out: Activity.

T1 sequence (Q7ZJM1 whole entry): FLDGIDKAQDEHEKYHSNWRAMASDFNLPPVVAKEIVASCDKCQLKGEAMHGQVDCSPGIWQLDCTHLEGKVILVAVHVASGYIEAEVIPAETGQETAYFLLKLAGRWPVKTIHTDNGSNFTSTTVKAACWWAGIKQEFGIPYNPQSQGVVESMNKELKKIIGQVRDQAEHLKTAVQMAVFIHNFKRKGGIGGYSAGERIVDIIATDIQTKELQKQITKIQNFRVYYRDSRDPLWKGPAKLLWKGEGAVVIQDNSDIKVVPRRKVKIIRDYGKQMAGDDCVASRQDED

In the case of `Cc1ccc(NCc2ccc(O)c3ncccc23)cc1C`, the half-maximal cytotoxic concentration (CC50) (as a rule, the concentration that lowers cell viability or growth by half) in [1] is over 10 µM; in [3] it was 33.5 µM. Further, the IC50 – broadly, the concentration that inhibits the measured activity by half – in [2] is over 20 µM; in data set [6], over 20 µM; in data set [8], 4.6 µM. The compound also had an inhibition in [4] of under 50%. Further, the selectivity ratio in data set [5] was found to be 2. Further, in [7], the EC50 (usually the concentration needed to bring the measured effect to its halfway point) was determined as 17.9 µM.

On to `Cc1ccccc1NCc1ccc(O)c2ncccc12`, for which the values for the CC50 in [1] and in data set [3] were over 10 µM and 9 µM, respectively. Moreover, the concentration for half-maximal inhibition (IC50) in data set [2] is over 20 µM; in [6] it was over 20 µM; in data set [8] it was 1.4 µM. In [4], this compound displayed an inhibition of under 50%. The concentration giving a half-maximal response (EC50) in data set [7] was over 9 µM. Also, the inhibition at 72 h, 10 µM in data set [9] is 0%.

Consider `O=C(CC(Sc1cccc2cccnc12)c1ccc(OC(F)F)cc1)c1ccco1` (configuration not stated), for which the figures for the CC50 in data set [1] and in [3] were 0.8 µM and 2 µM, respectively. Besides, the half-inhibitory concentration (IC50) was over 20 µM in [2], over 20 µM in data set [6] and 3 µM in [8]. The compound also registered an inhibition in data set [4] of under 50%. Besides, the EC50 in data set [7] is over 2 µM. The inhibition at 72 h, 10 µM in [9] came out at 73%.

On to `Cc1ccc(S(=O)(=O)NC(=O)Oc2cccc3cccnc23)cc1`, for which the CC50 was over 10 µM in data set [1] and 2 µM in [3]. Further, the IC50 is over 20 µM in [2], over 20 µM in data set [6] and 1.7 µM in data set [8]. Moreover, the inhibition in data set [4] was under 50%. The 50% effective concentration (EC50) in data set [7] was over 2 µM. In addition, the inhibition at 72 h, 10 µM in [9] came out at 13%.

Turning to `Cc1ccc(NCc2ccc(O)c3ncccc23)cc1`, the half-maximal cytotoxic concentration (CC50) was over 10 µM in data set [1] and 36.5 µM in data set [3]. The IC50 was over 20 µM in data set [2], over 20 µM in data set [6] and 3.3 µM in [8]. The compound also showed an inhibition in data set [4] of under 50%. For the same compound, the selectivity ratio in [5] worked out at 2. In addition, the EC50 in data set [7] was 15.4 µM.

As for `O=C(CC(Sc1cccc2cccnc12)c1ccc(F)cc1)c1cccs1` (configuration not stated), the CC50 in [1] was over 10 µM. Further, the figures for the IC50 in [2], in data set [6] and in data set [8] were over 20 µM, over 20 µM and 3 µM, respectively. Besides, the inhibition in data set [4] was under 50%. For the same compound, in [9], the inhibition at 72 h, 10 µM is 21%.

Regarding `Oc1ccc(CN2CCCCC2)c2cccnc12`, the values for the cytotoxic concentration (CC50) in [1] and in [3] were over 10 µM and 9 µM, respectively. Also, the half-maximal inhibitory concentration (IC50) in data set [2] was over 20 µM; in [6], over 20 µM; in data set [8] it was 0.4 µM. Besides, the inhibition in data set [4] is under 50%. Also, the half-maximal effective concentration (EC50) in data set [7] is over 9 µM.

Turning to `Oc1ccc(CNc2ccccc2Cl)c2cccnc12`, the half-maximal cytotoxic concentration (CC50) in [1] was over 10 µM; in [3], 34 µM. For the same compound, the figures for the 50% inhibitory concentration (IC50) in data set [2], in data set [6] and in data set [8] were over 20 µM, over 20 µM and 4.8 µM, respectively. Moreover, the inhibition in data set [4] is under 50%. In data set [7], the concentration for a half-maximal effect (EC50) was over 34 µM.

Consider `Oc1ccc(CN2CCN(c3ccccn3)CC2)c2cccnc12`, for which the CC50 is over 10 µM in data set [1] and 9 µM in data set [3]. Besides, the values for the half-maximal inhibitory concentration (IC50) in data set [2], in data set [6] and in data set [8] were over 20 µM, over 20 µM and 1.9 µM, respectively. For the same compound, the inhibition in data set [4] was under 50%. The EC50 in data set [7] is over 9 µM.
